The entries come from a sample that favours hits as a whole.
PTEN del growth – growth suppressors of cells with PTEN tumor suppressor deletion. viability, % at 10 µM. HCT116 PTEN-null viability, CellTiter-Glo, 60 h; stronger effect = lower value. 140,000 tested, 1.2% active;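 active = viability at or below a set limit, 4 SD under the median of all tested compounds, cut at about 3.7% in these data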;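 also: PTEN knockout HCT116 line with beta catenin targeted HCT116 as companion control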
Lung fibro prol – blocks proliferation of human lung fibroblasts. LL 47 human lung fibroblast viability, ATP luminescence; stronger effect = lower value. viability, % at 10 µM. 85,000 tested, 1.1% active. AID 719;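 active = viability at or below 50% in the single dose screen; inactive = viability above 50%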;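 also: compound exposure lasted 72 h before the ATP readout; 100% = median luminescence of untreated cell-only wells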
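material = human LL 47 lung fibroblast cells | dosing = compounds added from tenfold dosing solution, 0.1% DMSO final | timing = overnight cell rest, 72 h compound treatment at 37 °C | measured by = CellTiter-Glo luminescence measuring cellular ATP | evaluation = % viability versus median cells-only luminescence | control set = cell-only wells, no compound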
H69AR growth 86K – blocks growth of human H69AR lung tumor cells. H69AR lung tumor viability, ATP luminescence, 72 h; stronger effect = lower value. viability, % at 10 µM. 85,000 tested, 6% active. AID 598;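 active = viability at or below 40%; inactive = viability above 40%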;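 also: multidrug resistant small cell line overexpressing MRP-1 efflux transporter; 100% = mean luminescence of untreated control wells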
bCat KO growth – beta-catenin-lacking colon tumor cell growth suppression; viability, % at 10 µM; HCT116 beta-catenin knockout viability, CellTiter-Glo, 60 h; stronger effect = lower value; 140,000 tested, 1.5% active;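 active = viability at or under a set limit, the compound median less 4 SD, cut at about 6% in these data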;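 also: 0% = Hyamine 1622 control at 20 µM and 100% = untreated cell control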
HUVEC inhibit – blocks proliferation of human endothelial cells; AID 648; viability, % at 10 µM (by protocol); 86,000 tested, 1.1% active; HUVEC proliferation, CellTiter-Glo luminescence, 72 h; stronger effect = lower value;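 active = viability at or below 30%; inactive = viability above 30%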;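 also: 100% = median luminescence of DMSO-only cell control wells on each plate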
Starred values were filed as active, the others as inactive; nt = no result given.

SMILES	PTEN del growth	Lung fibro prol	H69AR growth 86K	bCat KO growth	HUVEC inhibit
CC(C)P(=O)(c1cccc(C(=O)O)c1)C(C)C	95.6	nt	nt	88.0	nt
O=c1c(Cl)c(NCCCO)cnn1-c1nc2ccccc2[nH]1	2.0*	26.3*	0.6*	1.3*	62.9
COc1ccc(/C=C/C(=O)c2ccc(NC(=O)c3cccs3)cc2)cc1OC	1.8*	nt	nt	1.4*	nt
O=C(CN1CCN(S(=O)(=O)c2cc(Cl)ccc2Cl)CC1)Nc1ccc2c(c1)OCCO2	75.9	99.5	35.1*	69.9	91.8
COc1cc(/C=C(/C(=O)c2cccs2)c2nc3ccccc3[nH]2)cc(OC)c1O	2.5*	18.6*	2.6*	5.2*	102.3
O=c1c(Cl)c(NCc2ccccc2)cnn1C12CC3CC(CC(C3)C1)C2	78.5	nt	nt	84.8	nt
Cc1cc(NC(=O)CC2CCCC2)n(-c2nc3ccccc3[nH]2)n1	15.2	nt	28.7*	13.9	59.3
CC(C)Oc1ccc(CC2CCC(=O)N(C)C2=O)cc1 (stereo unspecified)	97.3	nt	nt	100.2	nt
CCOC(=O)c1c(NC(=O)CSc2nnc3c(Cl)cc(Cl)cn23)sc2c1CCC2	72.2	nt	nt	83.1	nt
COc1ccc(-n2c(N)c(-c3nc4ccccc4n3C)sc2=S)cc1	62.7	nt	nt	64.5	nt
C=CCn1c(=O)c2c3c(sc2n2c(Nc4ccc(OC)cc4)nnc12)CCCC3	61.8	95.4	90.3	73.9	77.8
Cc1ccc(S(=O)(=O)N2CCCC(C(=O)Nc3ccc(NC(=O)c4ccccn4)cc3)C2)cc1 (stereo unspecified)	20.4	75.9	20.6*	7.8	75.1
COc1ccc(OCc2nnc3n2N=C(c2ccc(OC)cc2)CS3)cc1	47.3	83.9	30.1*	59.3	74.2
CCOc1ccc(Nc2cc(C)nc(-n3nc(C)cc3C)n2)cc1	15.3	nt	nt	20.5	nt
CCOc1cc(CNC(C)(C)CO)cc(Br)c1OCc1ccc(Cl)cc1Cl	0.8*	nt	nt	0.8*	nt
S=c1[nH]nc(COc2ccc3c(c2)OCO3)n1-c1ccccc1	99.8	97.7	37.4*	92.7	93.1
Cc1cc(C)c2nc(NNC(=O)c3ccc(S(=O)(=O)N4CCc5ccccc5C4)cc3)sc2c1	6.5	nt	nt	4.0*	nt
Nc1nnnn1/N=C/c1ccccc1OCc1ccc(Cl)cc1Cl	52.1	nt	nt	45.3	nt
COc1ccc(-c2nc3c(c4nnc(SC(C)C(=O)Nc5ccccc5)n24)COC(C)(C)C3)cc1 (stereo unspecified)	38.2	nt	nt	5.2*	nt
Cc1ccc2nc(N(CCCN(C)C)C(=O)CCc3ccccc3)sc2c1	1.5*	nt	nt	2.4*	nt
CCOC(=O)c1nc(Nc2ccc(C(=O)O)cc2)c2ccccc2n1	90.7	100.5	104.6	102.5	96.8
Cc1cc(C)nc(-n2nc(C)cc2NC(=O)CNC(C)c2ccccc2)n1 (stereo unspecified)	88.8	nt	nt	79.9	nt
COc1ccc(-n2cnc3cc(NS(=O)(=O)c4ccccc4)ccc32)cc1	70.9	92.3	68.7	80.2	76.4
O=C(c1cc(-c2ccncc2)nc2ccccc12)N1CCN(c2ccccn2)CC1	19.8	59.6	19.4*	26.2	50.8
Cc1ccc(C)c2[nH]c(=O)c(C(c3nnnn3C(C)(C)C)N3CC=C(c4ccc(F)cc4)CC3)cc12 (stereo unspecified)	66.7	nt	nt	66.4	nt
SMILES	PTEN del growth	Lung fibro prol	H69AR growth 86K	bCat KO growth	HUVEC inhibit
COc1ccc(/C=C/C(=O)c2ccc(C)c([N+](=O)[O-])c2)cc1O	1.4*	nt	nt	1.2*	nt
CC(=O)Nc1ccc(S(=O)(=O)N[C@@H](C)C(=O)OCc2ccc(Cl)cc2)cc1	96.6	nt	nt	95.1	nt
CN(C)CCNC(NC(=O)c1cccs1)C(Cl)(Cl)Cl (stereo unspecified)	88.2	nt	nt	102.3	nt
Cn1c(=O)[nH]c(=O)c2c1nc(SCC(=O)Nc1ccccc1)n2Cc1ccccc1	93.3	94.5	87.1	86.3	84.7
COC(=O)c1ccccc1NC(=O)c1c(O)c2cccc3c2n(c1=O)CCC3	nt	104.5	104.5	nt	116.2
O=C(CCC1CCCC1)N1CCN(C2CCCC2)CC1	95.8	87.0	87.7	91.7	94.3
Cc1cc(C)c2c(n1)sc1c(N3CCOCC3)ncnc12	nt	83.3	77.6	nt	21.6*
COc1ccccc1NC(=O)c1c(Nc2ccccc2C)sc(C(=O)Nc2cccc(Cl)c2)c1N	15.7	nt	nt	9.2	nt
Cc1occc1C(=O)Nc1sc2c(c1C(N)=O)CCC(C(C)(C)C)C2 (stereo unspecified)	84.8	93.1	82.0	96.1	86.0
CCCN(Cc1cc2cc(OC)ccc2[nH]c1=O)C(=O)c1ccncc1	66.0	85.3	25.1*	74.3	80.2

Compound activity: PubChem BioAssay, SRMLSC
